These results are taken from article PMC4418331 (Journal of Clinical Pharmacology, 2015).

Data set [1] is described as follows: Safety and tolerability assessments. The data set is classed as in vivo, human (postmenopausal women with T2D). Particulars: for Increase in serum amylase concentration / Increase in serum lipase concentration: mean ± SD. An outline of the steps:
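Test compound given subcutaneously once weekly, escalated 0.25 mg for 4 weeks, 0.5 mg for 4 weeks, then 1.0 mg for 5 weeks. A combined oral contraceptive was given once daily for 8 days before escalation and again during the final week. The investigator recorded AEs, both observed and spontaneously reported, with severity graded and relation assessed. Amylase and lipase were measured as change from baseline to end of treatment and to follow-up (5 weeks after last dose), mean ± SD.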

The conditions of data set [2]: cited from earlier work.
Data set [3] has as its system dipeptidyl peptidase-4 (DPP-4). Particulars: in words; native GLP-1 ref 1; semaglutide ref 12; cited from earlier work.
Where [4] appears, read: baseline to end of semaglutide treatment.

In data set [1] (6 subjects, all mild or moderate), `CC[C@H](C)[C@H](NC(=O)[C@H](Cc1ccccc1)NC(=O)[C@H](CCC(=O)O)NC(=O)[C@H](CCCCNC(=O)COCCOCCNC(=O)COCCOCCNC(=O)CC[C@H](NC(=O)CCCCCCCCCCCCCCCCC(=O)O)C(=O)O)NC(=O)[C@H](C)NC(=O)[C@H](C)NC(=O)[C@H](CCC(N)=O)NC(=O)CNC(=O)[C@H](CCC(=O)O)NC(=O)[C@H](CC(C)C)NC(=O)[C@H](Cc1ccc(O)cc1)NC(=O)[C@H](CO)NC(=O)[C@H](CO)NC(=O)[C@@H](NC(=O)[C@H](CC(=O)O)NC(=O)[C@H](CO)NC(=O)[C@@H](NC(=O)[C@H](Cc1ccccc1)NC(=O)[C@@H](NC(=O)CNC(=O)[C@H](CCC(=O)O)NC(=O)C(C)(C)NC(=O)[C@@H](N)Cc1cnc[nH]1)[C@@H](C)O)[C@@H](C)O)C(C)C)C(=O)N[C@@H](C)C(=O)N[C@@H](Cc1c[nH]c2ccccc12)C(=O)N[C@@H](CC(C)C)C(=O)N[C@H](C(=O)N[C@@H](CCCNC(=N)N)C(=O)NCC(=O)N[C@@H](CCCNC(=N)N)C(=O)NCC(=O)O)C(C)C` [semaglutide] returned a Subjects reporting diarrhea of 14%. For the same compound, the “Severe hypoglycemia (ADA classification)” value in data set [1] (FPG at study site and self-measured at home) is listed as “no cases of severe hypoglycemia were reported”. In addition, in data set [1] (setting [4]), the “Increase in serum amylase concentration” value is on record as 1.5 ± 15.3 U/L and the “Increase in serum lipase concentration” value is given as 9.4 ± 24.3 U/L. For the same compound, in data set [1] (baseline to follow-up), the “Increase in serum amylase concentration” value is recorded as 7.0 ± 14.1 U/L and the “Increase in serum lipase concentration” value stood at 10.7 ± 32.6 U/L. In data set [1] (in vivo), the Antisemaglutide antibodies result is recorded as “No antisemaglutide antibodies were detected in any subject”; the “Changes in ECG or safety laboratory parameters, including calcitonin” value is recorded as “No clinically meaningful changes were observed”; the Pancreatitis entry was “No cases of pancreatitis were reported”; the “Serum amylase values ≥3x ULN” value is “No value was ≥3x ULN”. In addition, in data set [1] (min, max: 0.01, 95.6), the “Duration of nausea episodes, median” value turned out to be 3.9 days. The Injection-site reactions entry in data set [1] (s.c. injection) is reported as “no injection-site reactions were reported”. In addition, the “Subjects reporting TEAEs” value in data set [1] (whole study (oral contraceptive and semaglutide periods), 38 of 43 subjects) turned out to be 88%. Besides, the “Serious AEs” value in data set [1] (whole study, n = 43) is on record as “No serious AEs were reported”. The “Reported t1/2” value in data set [2] was 155 to 184 h. Moreover, in data set [3], the “Degradation by dipeptidyl peptidase-4 (DPP-4)” value is on record as “less susceptible to degradation by DPP-4”.
For “Glucagon-like peptide-1 [native GLP-1, reference compound]”, the “Half-life (t1/2)” value in data set [2] (in words) was “very short”. Further, the “Degradation by dipeptidyl peptidase-4 (DPP-4)” value in data set [3] is recorded as “rapidly degraded”.
